An excerpt weighted towards active compounds, which were near 2.9% of everything screened.
PglD inh: C. jejuni PglD acetyltransferase inhibitors, primary screen, biochemical, DTNB colorimetric, single point; purified PglD enzyme, DTNB colorimetric CoA detection; inhibition, % at 12.5 µM; actives 0.098% (n = 360,000); in the data active means inhibition above about 16%, passing the limit was not always enough
FGF22 binding: binders of human FGF22 protein, primary screen, FGF22 synaptogenesis inhibitor project, biophysical, thermal shift, single point | recombinant FGF22 thermal shift, SYPRO orange fluorescence; percent of sucrose octasulfate shift, DMSO zero | activity (Tm shift, normalised), % at 9.99 µM | actives 1.5% (n = 340,000) | AID 651658, 2012;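 active means mean Tm shift, scaled 0 neutral to 100 positive control, at about 1.3% or above, every replicate too, limit read from the data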
Target sequence (Q9HCT0 whole entry, looked up): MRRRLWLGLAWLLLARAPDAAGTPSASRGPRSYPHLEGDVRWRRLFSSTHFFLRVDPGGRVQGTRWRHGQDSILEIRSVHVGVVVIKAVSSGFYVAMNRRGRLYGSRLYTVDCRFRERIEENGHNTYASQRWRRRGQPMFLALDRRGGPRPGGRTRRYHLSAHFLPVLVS
Vif imaging: HIV Vif self-association inhibitors, primary screen, imaging, HEK293T, single point; HEK293T cells, Vif self-association by quenched fluorescence, 24 h; inhibition, % at 7.49 µM; actives 0.35% (n = 340,000); in the data active means inhibition above about 50%, passing the limit was not always enough
PGC1a acetyl inh: inhibitors of PGC1a acetylation signal, primary screen, cell-based, U2OS, AlphaScreen, inhibitor mode | AlphaScreen anti-acetyl-lysine; with virally co-expressed GCN5 acetyltransferase | actives 0.17% (n = 350,000) | AID 651687, 2012 | inhibition, % at 15.6 µM;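 active means every replicate shows inhibition of at least 40%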;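 further: 0% = neutral control wells and 100% = positive control wells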
Cneo AK release: Cryptococcus neoformans cell lysis inducers, primary screen, AK release luminescence, single concentration. actives 0.2% (n = 360,000). AID 651654, 2012. lysis activity, % at 15 µM. C. neoformans lysis, adenylate kinase release luminescence, 4 h; normalised: neutral wells 0, clomiphene wells 100;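 active means mean lysis activity across replicates of at least 80%, whatever share of replicates individually reach that level; inactive means mean lysis activity below 80%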
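Material: C. neoformans cells | Amount: Yeast cell density of 5 × 10^6 cells/mL | Medium: Fresh YPD growth medium | Dosing: Single dose | Times: Static 4 h at 37 °C with compound, 1 h detection | Detection: AK luminescence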
Ecoli rRNA inh: reduced GFP signal of wild-type E. coli, primary screen, bacterial rRNA inhibitor project, GFP/RFP fluorescence, OD600, single point; E. coli WT GFP vs humanized-ribosome RFP mutants, 24 h; hits give low values; DMSO median 0, no signal -100; GFP signal change (wild-type ribosome), % (no concentration beside the values); actives 1.6% (n = 350,000); AID 720706, 2013;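 active means significant combined selectivity score with lowered wild-type GFP, culture density cut under 30%, mutant RFP and density less affected; inactive means any of these conditions unmet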
Starred values were filed as active, the others as inactive; nt = no result shown.

SMILES	PglD inh	FGF22 binding	Vif imaging	PGC1a acetyl inh	Cneo AK release	Ecoli rRNA inh
CC(=O)Nc1ccc(-c2nc(C)c(C(C)=O)n2O)cc1	-1	1	22	2	-8	3
C[C@@H]1CN([C@@H](C)CO)S(=O)(=O)c2ccc(C#Cc3cccc(F)c3)cc2O[C@@H]1CN(C)C(=O)NC1CCCCC1	nt	nt	nt	-6	nt	-1
C[C@@H]1CN([C@H](C)CO)C(=O)c2cc(-c3ccccc3F)cnc2O[C@@H]1CN(C)C(=O)CN(C)C	-1	0	nt	4	9	3
CCC/C(=C1/c2ccccc2C(=O)N1c1ccccc1)c1cnc(OC)nc1	0	0	-2	2	1	-2
O=C(CSc1nc(O)cc(=O)n1-c1ccccc1)Nc1ccc2c3c(cccc13)CC2	5	43*	6	-1	1	-1
CCOc1ccc(C2=Nn3c(nnc3-c3ccccc3OC)SC2)cc1	2	nt	12	-22	4	nt
O=C(CN1CCN(S(=O)(=O)c2ccccc2[N+](=O)[O-])CC1)NC(=O)NCc1ccco1	nt	43*	13	nt	nt	16
Cc1cc(/C=C2\SC(=S)NC2=O)c(C)n1-c1ccc(O)cc1	nt	0	18	nt	nt	-24*
CC(C)C[C@H]1CNC(=S)N1C[C@H]1CCCN1C[C@H](Cc1ccc(O)cc1)N1C[C@H](Cc2ccc(O)cc2)N(CC2CCCCCC2)C1=S	-4	43*	24	-15	2	13
COC(=O)C[C@@H]1CC[C@@H]2[C@H](COC[C@H](O)CN2CCC(F)(F)F)O1	0	0	nt	0	1	0
CC1CN(S(=O)(=O)c2cccc(C(=O)NCCCn3ccnc3)c2)CC(C)O1 (stereo not given)	-7	nt	3	-13	-2	nt
Cc1ccc(/C=C/C(=O)O)cc1S(=O)(=O)NC1CCS(=O)(=O)C1 (stereo not given)	nt	43*	7	44	nt	34
S=C(NCCc1ccccc1)N/N=C/c1ccc(Cl)cc1	nt	0	12	nt	nt	-28*
CO[C@@H]1CN(C)C(=O)c2ccc(NC(=O)c3cccc(F)c3)cc2OC[C@@H](C)N(C)C[C@H]1C	4	0	nt	-7	-4	-1
COCC(=O)Nc1ccc2c(c1)C(=O)N(C)[C@H]1CC[C@@H](CC(=O)NCc3cccc(F)c3)O[C@@H]1CO2	-2	0	nt	8	1	2
O=C(N/N=C/c1cccc(O)c1)c1ccc2c(c1)OCCO2	0	0	-4	-2	-6	-21*
CCc1c(C)sc2nc3c(C(=O)N4CCOCC4)cc(C(=O)c4ccccc4O)cn3c(=O)c12	2	43*	-4	-6	1	19
O=C(c1ccccn1)N1C[C@H]2[C@@H](c3ccccc31)[C@@H](CO)N2C(=O)C1CCOCC1	0	-1	nt	0	1	4
CC(C)c1ccc(NC(=O)CNS(=O)(=O)c2ccc(F)cc2)cc1	-2	43*	-6	-4	1	11
Cc1noc(C)c1NC(=O)Nc1ccc2c(c1)C(=O)N([C@@H](C)CO)C[C@H](C)[C@H](CN(C)Cc1ccncc1)OCCCC[C@@H](C)O2	1	0	nt	9	-2	1
COc1ccc(NC(=O)N(C)C[C@H]2Oc3ccc(NS(=O)(=O)c4ccccc4)cc3CC(=O)N([C@@H](C)CO)C[C@H]2C)cc1	nt	0	nt	8	nt	-1
C[C@H]1CN([C@@H](C)CO)C(=O)Cc2cc(NC(=O)c3ccncc3)ccc2O[C@@H]1CN(C)S(C)(=O)=O	nt	nt	nt	1	nt	3
NNc1nc2c(F)cc(F)cc2s1	-2	0	2	-1	1	-25*
O=C(C[C@H]1CC[C@H](NC(=O)CN2CCOCC2)[C@@H](CO)O1)NCCc1ccncc1	2	0	nt	-2	0	4
CN(C(=O)COC(=O)c1cnc(Cl)c(Cl)c1)C1CCCCC1	4	0	-1	16	-1	-14*
SMILES	PglD inh	FGF22 binding	Vif imaging	PGC1a acetyl inh	Cneo AK release	Ecoli rRNA inh
Cc1ccc(/C=N/NC(=O)c2cc(C3CC3)nc3ccccc23)o1	4	43*	-13	-7	3	6
COc1ccc(S(=O)(=O)Nc2ccc3c(c2)CC(=O)N([C@@H](C)CO)C[C@@H](C)[C@H](CN(C)C(=O)Nc2ccc(F)cc2)O3)cc1	-2	0	nt	-1	58	2
COc1cccc(CN2CCN(C(=O)c3cc(-c4cccnc4)nc4ccc(C)cc34)CC2)c1	nt	0	-3	-4	nt	-27*
CCCCn1c(N)c(N(CC)C(=O)c2cc(CC)c(C)s2)c(=O)[nH]c1=O	nt	0	55*	nt	nt	9
COc1ccc(C(=O)O)cc1S(=O)(=O)Nc1cc(C(F)(F)F)ccc1N1CCCCC1	5	-1	-19	-3	14	-25*
O=C(N[C@@H]1CC[C@H](CCn2cc(-c3ccc(F)cc3)nn2)O[C@@H]1CO)c1cnccn1	0	0	nt	-4	-3	0
C[C@@H]1CN([C@@H](C)CO)C(=O)Cc2cc(NC(=O)Nc3ccc(C(F)(F)F)cc3)ccc2O[C@H]1CN(C)Cc1ccc2c(c1)OCO2	1	3.7*	nt	-7	4	-6
CC1CCCN(C(=O)Cc2ccc(F)cc2)C1 (stereo not given)	4	nt	-6	75*	2	nt
C[C@H]1ON(c2ccccc2)[C@@H](c2ccccc2)[C@@H]1C(=O)N1C(=O)OC[C@@H]1c1ccccc1	-5	-1	nt	nt	56	nt
Cc1nc(-c2cccc(NC(=O)Cc3ccccc3)c2)cs1	nt	43*	-7	nt	nt	-32
COc1ccc(N2CCN(C(=O)C3CCCN(c4ncnc5c4nc4n5CCCCC4)C3)CC2)cc1 (stereo not given)	4	-1	-2	-14	-3	-26*
COc1ccc(CCNC(=O)CCc2ccc(S(=O)(=O)NC(C)C)cc2)cc1OC	nt	nt	2	nt	nt	nt
N#Cc1cccc(-c2ccc(C3[C@@H]4CN(C(=O)Nc5ccc6c(c5)OCO6)C[C@H]3N4)cc2)c1 (stereo not given in full)	nt	nt	nt	-10	nt	-12
CC(=O)Nc1ccc2c(c1)C(=O)N(C)C[C@@H](C)[C@@H](CN(C)C(C)=O)O2	nt	nt	nt	nt	nt	-1
C[C@@H]1CN([C@H](C)CO)C(=O)c2cccc(N(C)C)c2O[C@H]1CN(C)Cc1ccc(C(=O)Nc2ccccc2N)cc1	-3	0	nt	-15	2	-1
CC(=O)N(Cc1ccccc1)Cc1nc2sc(C)c(C)c2c(=O)[nH]1	-1	44*	-12	-16	-3	9
C/C(=N\NC(=O)CCc1c[nH]c2ccccc12)c1ccc([N+](=O)[O-])cc1	nt	44*	-12	nt	nt	3
CCN(CC)c1ccc(C(=O)NNC(=O)CCl)cc1	1	44*	4	20	-2	-8
COc1ccc(NC(=O)C2CC(c3ccc(Cl)cc3)=NO2)cc1OC (stereo not given)	1	0	-5	nt	0	13
Cc1cc(C)c(/C([O-])=C(/C(=S)Nc2ccc(SC(F)F)cc2)[n+]2ccccc2)cc1C	8	0	2	nt	2	-38
COc1ccc(S(=O)(=O)Nc2ccc3c(c2)C(=O)N([C@@H](C)CO)C[C@@H](C)[C@H](CN(C)S(=O)(=O)c2ccc(C)cc2)OCCCC[C@@H](C)O3)cc1	4	-1	nt	-9	-3	-1
